An excerpt weighted towards active compounds, which were near 2.7% of everything screened.
NR1D1 modulator: modulators of Rev-erb alpha DNA binding, primary screen, biochemical, FITC-DNA, fluorescence polarization, uHTS; Nuclear receptor subfamily 1 group D member 1 (Homo sapiens), P20393; Rev-erbα–FITC-DNA binding, 90 min; 0.79% of 370,000 active; activity, % at 10 µM;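 active = activity above about 14%, limit read from the data; passing the limit was not always enough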;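 also: 0% = DMSO wells with 35 nM protein and 100% = DMSO wells with 750 nM protein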
Target sequence (P20393 whole entry, looked up): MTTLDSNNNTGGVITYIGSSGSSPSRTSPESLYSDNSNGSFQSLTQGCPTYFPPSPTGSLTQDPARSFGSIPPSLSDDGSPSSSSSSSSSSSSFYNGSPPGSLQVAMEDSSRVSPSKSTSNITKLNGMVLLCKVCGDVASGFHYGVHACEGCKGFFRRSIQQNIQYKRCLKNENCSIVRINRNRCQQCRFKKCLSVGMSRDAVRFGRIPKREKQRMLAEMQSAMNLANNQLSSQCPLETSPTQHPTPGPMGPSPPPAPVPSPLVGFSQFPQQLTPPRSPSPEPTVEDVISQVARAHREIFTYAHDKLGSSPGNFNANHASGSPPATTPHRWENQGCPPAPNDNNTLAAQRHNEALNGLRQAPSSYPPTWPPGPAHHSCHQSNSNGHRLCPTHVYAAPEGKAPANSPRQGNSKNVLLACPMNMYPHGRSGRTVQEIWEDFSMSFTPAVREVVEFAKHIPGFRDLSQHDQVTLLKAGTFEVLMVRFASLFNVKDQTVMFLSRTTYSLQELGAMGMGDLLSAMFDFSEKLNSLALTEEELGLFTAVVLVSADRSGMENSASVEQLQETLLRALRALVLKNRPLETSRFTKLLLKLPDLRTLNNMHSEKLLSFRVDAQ
NR2E3 ag-1: NR2E3 agonists in two-hybrid cells, primary screen, cell-based, luminescence, CHO-S, Gal4-NCOR/VP16-NR2E3; inhibition of corepressor binding, % at 3.98 µM; luciferase; 0.35% of 360,000 active;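 active = inhibition above the mean of all tested compounds plus 3 SD, cut at about 70% in these data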;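 also: 0% = DMSO with NR2E3 transfected cells and 100% = cells lacking NR2E3 construct; higher means lower luciferase signal from less NR2E3 corepressor binding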
NR2E3 ag-2: inhibitors of NR2E3-RetCOR corepressor binding, primary screen, NR2E3 agonist project, biochemical, TR-FRET, GST-NR2E3, biotin-RetCOR. inhibition of corepressor binding, % at 4.78 µM. 1536-well. 0.12% of 320,000 active. Photoreceptor-specific nuclear receptor (Homo sapiens), Q9Y5X4;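 active = percent inhibition above the cutoff of mean plus 3 SD of all tested compounds, set per screening campaign, cut at about 20% in these data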;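 also: 0% = DMSO wells and 100% = biotin wells as full block of FRET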
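Material: NR2E3–RetCOR corepressor complex / Incubation: Compound–protein incubation for 5 h at 4 °C / Dosing: compound at 4.8 µM, single dose / Detection: time-resolved FRET / Benchmarks: high control biotin, low control 0.6% DMSO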
MC4R antag cAMP: MC4R antagonists of cAMP signaling, primary screen, cell-based, TR-FRET, antagonist arm of biased-ligand search | Melanocortin receptor 4 (Homo sapiens), P32245 | MC4R-expressing cells, MTII-stimulated cAMP, LANCE TR-FRET | inhibition, % at 6.5 µM | 0.48% of 360,000 active | AID 540295, 2011;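 active = inhibition above its plate's cutoff, the mean of tested wells on that plate plus 3 SD, cut at about 29% in these data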;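 also: 0% = Melanotan II alone and 100% = Melanotan II plus saturating MCL0020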
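system = U2OS cells with stable human MC4R expression | also added = Melanotan II challenge after compound preincubation | dosing = one concentration, 6.5 µM nominal | incubation = compound 30 min, challenge 1 h, detection 1 h | measured by = TR-FRET with Eu-cAMP and labeled anti-cAMP, 671 nm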
MC4R barr agon: MC4R agonists recruiting beta-arrestin, primary screen, cell-based, luminescence, agonist arm of biased-ligand search. Melanocortin receptor 4 (Homo sapiens), P32245. AID 540308, 2011. activation, % at 8.9 µM. U2OS MC4R beta-arrestin complementation; percent of melanotan II response, DMSO zero. 0.98% of 360,000 active;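 active = activation above a per-plate cutoff, the mean activation of sample wells on that plate plus 3 SD, cut at about 8% in these data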
PG9 Ab binder: binders of HIV-1 gp120 antibody PG9, primary screen, biochemical, TR-FRET; HIV-1 gp120 / PG9 antibody interaction; TR-FRET gp120-PG9 antibody binding; inhibition, % at 6.7 µM; 0.43% of 360,000 active; in the data active = inhibition above about 8.5%
U2OS cAMP counter: nonselective cAMP signaling inhibitors, parental cells, counter-screen for MC4R biased antagonist project, cell-based, TR-FRET, U2OS, forskolin, triplicate. inhibition, % at 6.5 µM. 26% of 1,600 active. LANCE TR-FRET. shares compounds with MC4R antag cAMP. AID 602193, 2012;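 active = mean inhibition over triplicates above the low-control well mean plus 3 SD, set per campaign, cut at about 13% in these data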;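 also: signal is single emission at 671 nm which falls as cellular cAMP rises; 0% = forskolin-stimulated wells and 100% = buffer without forskolin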
MC4R cAMP antag: MC4R cAMP antagonists, retest, confirmation, cell-based, TR-FRET; shares compounds with MC4R antag cAMP; MC4R-expressing cells, MTII-stimulated cAMP; inhibition, % at 6.5 µM; 27% of 1,600 active; AID 602195, 2012; in the data active = inhibition above about 29%;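 also: 0% = agonist stimulated wells alone and 100% = agonist stimulated wells plus saturating reference antagonist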
An asterisk follows results filed as active; / = not tested or not shown.

SMILES | NR1D1 modulator | NR2E3 ag-1 | NR2E3 ag-2 | MC4R antag cAMP | MC4R barr agon | PG9 Ab binder | U2OS cAMP counter | MC4R cAMP antag
Cc1cc(C(=O)O)ccc1-c1ccc(/C=C2\NC(=O)N(Cc3ccccc3Cl)C2=O)o1 | / | -7 | -1 | 37* | 1 | / | 2 | -3
C[C@@]12CCC3[C@@](CCC4[C@@]3(C)CCC[C@@]4(C)C(=O)O)(CC1=O)C2 (some centres undefined) | -3 | 11 | 5 | 2 | 1 | 0 | / | /
CC1C(=O)N(Cc2cn(CCC3OCCCO3)nn2)CCS(=O)(=O)N1Cc1ccc(-c2ccc(F)cc2)cc1 (centres undefined) | -8 | 2 | / | 2 | 0 | 0 | / | /
Cc1cc2oc(C(=O)N(Cc3ccccc3)C3CCS(=O)(=O)C3)cc(=O)c2cc1Cl (centres undefined) | -3 | -19 | -1 | 30* | 1 | 0 | 1 | 11
COCc1cc(=O)[nH]c(N2CCN(C(=O)c3ccco3)CC2)n1 | 5 | -12 | -1 | 13 | 0 | -1 | / | /
N#Cc1ccc(/C=C/C(=O)c2ccco2)cc1 | -2 | -11 | -2 | 31* | -1 | -1 | -2 | 8
CCOc1cccc(/C=N/N2CCN(c3ccc(Cl)cc3)CC2)c1O | -3 | -23 | -4 | 32* | 0 | -2 | 6 | -8
Cc1ccccc1-n1c(SCC(=O)Nc2c(C)cccc2C)nc(O)cc1=O | -5 | -4 | -5 | 34* | 2 | -1 | 4 | -8
CCCC(=O)Nc1ccc(S(=O)(=O)Nc2cc(OC)nc(OC)n2)cc1 | -3 | 5 | / | 10 | -2 | 2 | / | /
C=C(C)C1CC=C(C)/C(=N/NC(=O)COc2ccccc2Cl)C1 (centres undefined) | 0 | -7 | -3 | 33* | -1 | 0 | -2 | -9
CCCCNc1c(-c2cccc(SC(C)CC)c2)nc2ccc(Cl)cn12 (centres undefined) | -3 | -28 | / | 11 | 6 | -1 | / | /
CC(=O)c1ccc(N2CCN(S(=O)(=O)c3ccc4c(c3)CCC(=O)N4)CC2)cc1 | 2 | 18 | / | 16 | -2 | 1 | / | /
CC1=C(C(=O)N(C(C)C)C(C)C)CC(CC(=O)NC2CCCCC2)C(=O)N1Cc1ccccc1 (centres undefined) | -4 | -21 | / | -2 | 0 | 1 | / | /
CN(C)C(=O)CCc1ccc2c3c([nH]c2c1)[C@]1(C)[C@@H](C(=O)N2CCOCC2)C[C@H](CC(=O)NCc2ccco2)C(=O)N1CC3 | -8 | -10 | / | 8 | 0 | -1 | / | /
Cc1ccccc1Cn1c(CN2CCN(C(=O)c3ccco3)CC2)nc2c1c(=O)n(C)c(=O)n2C | 2 | 10 | 0 | 0 | 1 | 1 | / | /
O=C(O)c1ccccc1C(=O)Nn1cnnc1 | 1 | -13 | -1 | 5 | -1 | -2 | / | /
S=c1[nH]nc(-c2ccccc2)n1C1C=CCCC1 (centres undefined) | 3 | -9 | 1 | 1 | 0 | 4 | / | /
ClCC1NCC(c2ccccc2Cl)c2c1[nH]c1ccccc21 (centres undefined) | 3 | -11 | -2 | 36* | 3 | 0 | 2 | 3
Cc1ccc2nc(N3C(=O)C(O)=C(C(=O)c4ccc(C)o4)C3c3cccc(O)c3)sc2c1 (centres undefined) | -5 | -106 | 4 | 31* | 0 | 0 | 2 | 13
Cc1cccc(Cn2ncc(Cl)c(Cl)c2=O)c1 | 0 | 22 | 2 | 37* | -2 | 1 | 32* | 50*
O=C(CNCCO)N1CCc2ccccc21 | -4 | -5 | 2 | 0 | -1 | 5 | / | /
COc1ccccc1NC(=O)CN1CCN(c2ccc(Cl)cc2)CC1 | 2 | 4 | -5 | -2 | 1 | 0 | / | /
COC(=O)C(Cc1c[nH]c2ccccc12)NC(=O)c1cccs1 (centres undefined) | 3 | 6 | -1 | -1 | -3 | 1 | / | /
CC(NC(=O)c1ccc2nc(Cc3cccc(Cl)c3)oc2c1)c1ccncn1 (centres undefined) | 1 | 19 | / | 1 | -1 | 2 | / | /
Cc1ccccc1CN1CCC(Oc2ccc(C(=O)N3CCCC3)cc2)CC1 | -4 | 9 | -4 | 29* | 0 | -1 | 0 | -3
SMILES | NR1D1 modulator | NR2E3 ag-1 | NR2E3 ag-2 | MC4R antag cAMP | MC4R barr agon | PG9 Ab binder | U2OS cAMP counter | MC4R cAMP antag
COc1cc(NC(=O)c2cc3ccccc3o2)ccc1NC(=O)c1ccco1 | -12 | -38 | 3 | 7 | 2 | 8 | / | /
COc1ccc(Cn2c(O)c(C=Nc3ccccc3C(=O)O)c3ccccc3c2=O)cc1 | 0 | -19 | -2 | 32* | 0 | 1 | 9 | 10
C#CCOCCOCCOCCNc1nc(N2CCN(C(=O)CCCCCCCCCCNC(=O)[C@H](CCCCN)n3cc(C[C@@H](C)CC)nn3)CC2)nc(N2CCN(C(=O)CCCCCCCCCCNC(=O)[C@H](CCCCN)n3cc(C[C@@H](C)CC)nn3)CC2)n1 | / | 9 | -2 | 75* | 0 | / | 34* | 84*
O=C1C(Cl)=C(NCCc2ccccc2)C(=O)c2ccccc21 | 11 | -20 | / | 42* | -4 | -1 | 10 | -18
CC1C/C(=C/c2ccncc2)C(=O)/C(=C/c2ccncc2)C1 (centres undefined) | 1 | -3 | 1 | 31* | -1 | 2 | 29* | 30*
COc1ccc(Cc2c(-c3ccccc3)nc3c4ccccc4ccn23)c(C)c1 | 1 | -49 | / | / | / | 0 | / | /
COc1cccc(CNC(=O)CCc2nnc(C3CCCCC3)o2)c1 | -1 | -6 | -1 | 1 | 0 | -1 | / | /
Cc1ccc2cc(C=C(C#N)C#N)c(N3CCCCC3)nc2c1 | -7 | -15 | 13 | 20 | 4 | 7 | / | /
O=C(Nc1ccc(NC(=O)c2ccco2)cc1)c1ccco1 | 4 | -40 | 0 | 1 | 1 | -2 | / | /
CCc1nc2c(c(=O)c3ccccc3n2C)c(=O)n1CCc1ccc(OC)cc1 | / | / | -4 | / | / | / | / | /
O=C(OCc1c(F)cccc1Cl)c1cnc(Cl)c(Cl)c1 | 2 | 16 | 3 | 34* | -1 | -2 | 17* | 43*
O=C(O)c1ccc2c(c1)SC1=NS(=O)(=O)CCN12 | -6 | -2 | 1 | 29* | 1 | 1 | 20* | 2

Bioassay records deposited in PubChem by several laboratories.
